Screening data from PubChem BioAssay.
The list is not random: actives were taken first. Their share in the collection is about 2.2%.
HTRA1 inhibitor = blocks human HTRA1 serine peptidase; Q92743; recombinant HTRA1, FP-rhodamine activity-based probe, fluorescence polarization; inhibition, % at 5.96 µM; hit rate 0.5% among 340,000; in the data active means inhibition above about 36%;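 further: 0% = enzyme with DMSO and 100% = wells lacking enzyme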
SIAE primary = blocks human sialic acid acetylesterase; Q9HAT2; SIAE FP-Rh probe binding, fluorescence polarization; inhibition, % at 9.66 µM; hit rate 0.69% among 370,000;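 active means inhibition above a cutoff: mean of compounds within the control limits plus 3 SD of those, cut at about 17% in these data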;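 further: 0% = plate median of compound wells and 100% = probe without SIAE protein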
Target sequence (Q9HAT2 whole entry, looked up): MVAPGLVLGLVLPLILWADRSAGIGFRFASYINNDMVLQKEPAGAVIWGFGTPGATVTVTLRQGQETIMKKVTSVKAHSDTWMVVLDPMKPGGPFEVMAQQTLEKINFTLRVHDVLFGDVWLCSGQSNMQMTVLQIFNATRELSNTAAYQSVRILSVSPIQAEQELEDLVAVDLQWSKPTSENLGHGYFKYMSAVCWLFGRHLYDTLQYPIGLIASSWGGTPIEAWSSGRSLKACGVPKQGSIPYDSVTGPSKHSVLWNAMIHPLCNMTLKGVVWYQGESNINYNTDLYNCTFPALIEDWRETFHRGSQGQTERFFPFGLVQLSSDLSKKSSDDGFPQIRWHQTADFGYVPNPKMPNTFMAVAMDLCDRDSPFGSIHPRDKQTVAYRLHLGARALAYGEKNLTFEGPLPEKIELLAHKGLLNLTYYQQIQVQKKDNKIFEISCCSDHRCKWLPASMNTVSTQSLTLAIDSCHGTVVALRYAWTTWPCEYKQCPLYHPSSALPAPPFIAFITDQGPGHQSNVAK
TCR-CD3 inh = inhibitors of human TCR-CD3 interaction; hit rate 0.37% among 360,000; inhibition, % at 9.4 µM; TAMRA-labeled TCR probe fluorescence, biochemical; in the data active means inhibition above about 19%;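 further: recombinant mutant TCR 2C K166C tagged with TAMRA read by polarization; 0% = receptor in buffer alone and 100% = receptor with positive control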
LEDGF integ inh = blocks HIV-1 LEDGF/p75-dependent DNA integration; TR-FRET IN-LEDGF/p75 DNA integration, Eu/Cy5; inhibition, % at 3.7 µM; hit rate 0.64% among 370,000;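 active means inhibition above the screen-wide mean plus 3 SD, cut at about 13% in these data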;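 further: signal is the Cy5 over europium emission ratio at 671 and 618 nm; 0% = plate median of compound wells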
mABHD4 FP = ABHD4 (mouse) inhibition, primary FP screen; Q8VD66; purified mABHD4, FP-Rh probe fluorescence polarization; inhibition, % at 8.92 µM; hit rate 0.54% among 370,000; AID 720543;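 active means inhibition exceeding the mean over every tested compound plus 3 SD, cut at about 30% in these data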;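 further: 0% = plate median of compound wells and 100% = S159A mutant with DMSO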
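Test system: mABHD4 protein; Read-out basis: % inhibition; Incubation: 45 min + 60 min at 25 °C; Repeats: single replicate; Technique: fluorescence polarization with parallel and perpendicular emission, 525/598 nm; Compound: 8.92 µM, single dose; Benchmarks: full inhibition S159A mutant plus DMSO, zero as sample-well median.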
TDP2 absorb = TDP2 (human) inhibition, absorbance primary screen; hit rate 0.34% among 370,000; recombinant TDP2, T5PNP hydrolysis, p-nitrophenol absorbance 415 nm; AID 720702; inhibition, % at 12.8 µM; O95551;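 active means inhibition above the mean of all tested compounds plus 3 SD, set per campaign, cut at about 25% in these data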;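 further: 0% = DMSO with enzyme and 100% = buffer with substrate but no TDP2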
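Test system: human TDP2 enzyme; Input: 120 nM TDP2 per well; Buffer or medium: Mg2+-containing Tris-HCl buffer, pH 7.5; Reagent: 5 mM T5PNP; Dosing: 12.8 µM single point, 1% DMSO; Incubation: reaction 2 h, 37 °C; Detection: p-Nitrophenol epi absorbance; Read-out: % inhibition relative to enzyme-containing and enzyme-free wells; Replicates: single well per compound.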
HTRA1 conf = HTRA1 (human) inhibition, confirmation; recombinant HTRA1, FP-rhodamine activity-based probe, fluorescence polarization; AID 540248; shares compounds with HTRA1 inhibitor; inhibition, % at 5.96 µM; hit rate 66% among 1,600;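 active means mean inhibition over three repeats above a set limit taken from the earlier primary screen, cut at about 37% in these data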;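 further: 0% = HTRA1 with DMSO and 100% = wells lacking HTRA1; inhibitors block probe binding so polarization drops and inhibition rises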
Numbers without * were called inactive; nt = no result given.

SMILES | HTRA1 inhibitor | SIAE primary | TCR-CD3 inh | LEDGF integ inh | mABHD4 FP | TDP2 absorb | HTRA1 conf
O=C(NCC1COCCO1)C1CCN(S(=O)(=O)c2cccs2)CC1 (configuration not stated) | nt | -0.7 | nt | -1.6 | 9.0 | 4.3 | nt
O=C(Oc1c(CN2CCOCC2)cc(Cl)c2cccnc12)c1ccccc1F | 40.9* | 2.3 | -4.7 | -3.7 | 27.2 | -7.9 | 34.0
COC(=O)[C@]12C[C@H](CC(=O)N3CCCC3)C(=O)N(CCc3ccc(OC)c(OC)c3)C1=C[C@H](C(C)(C)C)O[C@@H]2C | nt | -3.7 | nt | 0.9 | 1.0 | 1.7 | nt
COC(=O)[C@]12C[C@H](CC(=O)NCCC(C)C)C(=O)N(Cc3ccccc3)C1=C[C@H](COCc1ccccc1)O[C@@H]2C | nt | 8.8 | nt | -0.9 | 3.0 | -1.2 | nt
O=[N+]([O-])c1ccccc1N/N=C/c1cccc(O)c1O | 47.8* | -15.2 | -5.3 | -1.0 | 22.8 | 22.2 | 35.9
O=C(O)C1Nc2c(Cl)cc(Cl)c(Cl)c2C2C=CCC12 (configuration not stated) | 42.4* | 10.5 | 7.7 | 4.4 | 17.8 | -16.6 | 38.0*
Oc1ccc(/C=N/n2c(-c3ccccc3)n[nH]c2=S)cc1 | 1.1 | 10.7 | 7.1 | -0.6 | -1.0 | 12.3 | nt
O=C(CCNC(=O)c1ccccc1Cl)Nc1cc(C(F)(F)F)ccc1N1CCCC1 | 4.8 | 4.5 | 4.3 | -5.3 | -0.1 | 0.7 | nt
O=c1nc(/C=C/c2ccc(O)c(O)c2)oc2ccccc12 | 72.2* | nt | nt | nt | nt | nt | 76.0*
CC(OC(=O)c1cccc(NS(C)(=O)=O)c1)C(=O)Nc1ccc(N2CCOCC2)cc1 (configuration not stated) | 3.1 | 1.1 | 0.3 | -1.1 | 6.2 | 3.5 | nt
CCOc1ccccc1NC(=O)C(=O)CC(=O)c1cccc(OC)c1 | 6.3 | -7.1 | 0.6 | -0.6 | 8.7 | -3.0 | nt
COc1cc(/C=N/n2c(-c3ccc4c(c3)NC(=O)CO4)csc2=Nc2cccc(C)c2)ccc1O | 43.7* | 41.0* | -6.5 | 6.2 | 21.0 | -9.7 | 81.6*
CCOC(=O)N1CCC(=NNC(=O)c2cc3ccccc3cc2O)CC1 | 42.6* | 13.4 | 1.8 | 2.9 | 23.4 | -1.3 | 14.9
O=C(NC(c1ccc(Cl)cc1)c1cc(Cl)c2cccnc2c1O)c1cccnc1 (configuration not stated) | 59.7* | 1.2 | -5.1 | -3.0 | 0.1 | -0.8 | 52.1*
COc1cccc(CNC(=O)[C@H]2CCCN2C(=O)[C@H]2CCCN2C(=O)c2ccc(F)c(F)c2)c1 | nt | -3.1 | 6.3 | -1.0 | 1.2 | 1.4 | nt
CCN1CCc2c(sc(NC(=O)c3ccc(S(=O)(=O)N4CCOCC4)cc3)c2C(=O)OC)C1 | 38.0* | 3.1 | -6.8 | -0.9 | -3.5 | -1.7 | 28.3
CN(C)NC(=S)Nc1ccc2nc(-c3ccccn3)c(-c3ccccn3)nc2c1 | 0.1 | -4.7 | -1.5 | 0.2 | 6.8 | 5.2 | nt
COCCNC(C(=O)Nc1cc(Cl)cc(Cl)c1)c1ccccc1 (configuration not stated) | -17.4 | 1.2 | 2.4 | -4.7 | -0.9 | -16.8 | nt
COC(=O)[C@]12C[C@H](CC(=O)NCCC(C)C)C(=O)N(Cc3ccco3)C1=C[C@H](COCc1ccccc1)O[C@@H]2C | nt | 4.3 | nt | 3.4 | 0.7 | 5.3 | nt
Cc1ccc(/C=C2\SC(=S)N(/N=C/c3cc([N+](=O)[O-])ccc3O)C2=O)o1 | 48.8* | nt | nt | nt | nt | nt | 38.5*
C=CCn1c(SCC(=O)c2ccc(O)c(O)c2)nnc1-c1cccc(Cl)c1 | 55.7* | 3.2 | 8.7 | 0.2 | 23.5 | -1.4 | 73.2*
Cn1cccc1C(=O)N1CCN(S(=O)(=O)c2ccc([N+](=O)[O-])cc2)CC1 | nt | 1.7 | nt | 0.5 | 10.2 | 1.4 | nt
CCC(=O)NC(c1cccs1)c1cc(Cl)c2cccnc2c1O (configuration not stated) | 53.7* | 16.7 | 0.9 | -2.4 | 8.1 | -10.7 | 65.2*
CN(C)CCCNC(=O)c1ccc(-c2cc(O)c3ncccc3c2)cc1 | 69.1* | 0.5 | -9.4 | -7.5 | 10.6 | -7.9 | 85.5*
COc1ccc([C@H]2CC(=O)C=C(C#CC(C)(C)C)C2)cc1 | -17.1 | 8.1 | 4.9 | -2.3 | -5.8 | -16.9 | nt
CCN1c2ccccc2N(C)C1(C)c1ccccc1 (configuration not stated) | 41.5* | nt | nt | nt | nt | nt | 8.3
CCc1ccc(CNc2ccc(O)cc2)cc1 | 72.6* | nt | nt | nt | nt | nt | 52.4*
COc1cc(OC)cc(C(=O)Oc2c(CN3CCOCC3)cc(Cl)c3cccnc23)c1 | 38.4* | 12.8 | 3.4 | 1.3 | 8.1 | 6.4 | 3.4
